Assay results as given in ChEMBL document CHEMBL1932938, “From COX-2 inhibitor nimesulide to potent anti-cancer agent: synthesis, in vitro, in vivo and pharmacokinetic evaluation” (Eur J Med Chem, 2012).
Activity calls are given as the source filed them. The calls are words filed in the database; no cut-off is given here.

How the values were obtained:
PC-3 = test: Growth inhibition of human PC3 cells after 48 hrs by SRB assay; assay type: functional
HL-60(TB) = test: Growth inhibition of human HL-60(TB) cells after 48 hrs by SRB assay; assay type: functional
Procedure, shortened: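 Tested in the 60-cell-line panel of the NCI Developmental Therapeutics Program with 48 h drug exposure. The read-out is cellular protein.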

NCI-H23 = test: Growth inhibition of human NCI-H23 cells after 48 hrs by SRB assay; assay type: functional
SK-BR-3 [1] = test: Cell cycle arrest in human SK-BR-3 cells assessed as accumulation at G1 phase at 0.50 uM after 12 hrs using propidium iodide staining by FACS analysis; assay type: functional
Procedure, shortened: (§1)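 SKBR-3 cells in RPMI1640 with 10% heat-inactivated FBS at 37 °C and 5% CO₂ were treated for the stated times. Cells were fixed overnight in 70% EtOH at −20 °C, then stained with propidium iodide buffer (38 mM sodium citrate pH 7.5, 69 µM PI, 120 µg/mL RNase A) for 15 min at room temperature in the dark. Up to 1×10⁴ gated cells were analyzed by flow cytometry, giving percent distribution per phase.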

MDA-MB-468 = test: Growth inhibition of human MDA-MB-468 cells after 48 hrs by SRB assay; assay type: functional
SK-BR-3 [2] = test: Cell cycle arrest in human SK-BR-3 cells assessed as accumulation at G2/M phase at 0.25 uM after 3 hrs using propidium iodide staining by FACS analysis; assay type: functional; procedure, shortened: as §1
SK-BR-3 [3] = test: Cell cycle arrest in human SK-BR-3 cells assessed as accumulation at G1 phase at 0.10 uM after 6 hrs using propidium iodide staining by FACS analysis; assay type: functional; procedure, shortened: as §1
SF-295 = test: Growth inhibition of human SF295 cells after 48 hrs by SRB assay; assay type: functional
SNB-75 = test: Growth inhibition of human SNB75 cells after 48 hrs by SRB assay; assay type: functional
HT-29 = test: Antitumor activity against human HT-29 cells xenografted in BALB/c athymic nu/nu mouse assessed as decrease in tumor size at 5 mg/kg/day, ip administered 5 times per week for 3 weeks; assay type: functional, organism-based
Procedure, shortened: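 Athymic BALB/c nu/nu mice received s.c. HT29 cells in Matrigel, 200 µL per site at two flank sites. Treatment started at ~200 mm³: 5 mg/kg/d i.p., five times weekly for three weeks, in 1% DMSO/sesame oil; controls got vehicle. Three mice per group. Tumors were measured twice weekly by caliper, volume = width²×length/2. Tumors were excised and weighed at the end.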

SK-BR-3 [4] = test: Cell cycle arrest in human SK-BR-3 cells assessed as accumulation at G2/M phase at 0.25 uM after 18 hrs using propidium iodide staining by FACS analysis; assay type: functional; procedure, shortened: as §1
[5] = Apparent volume of distribution during terminal phase in Sprague-Dawley rat at 20 mg/kg, ip; assay type: ADME, organism-based; set-up: dose 20 mg/kg, route intraperitoneal; conditions: in vivo, read-out: Vz/F
Procedure, shortened: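 Male Sprague–Dawley rats (300–350 g), n=3, fasted overnight with water available, given a single 20 mg/kg i.p. dose in PBS with 0.1% Tween80 and 20% DMSO. Blood drawn into heparinized tubes at 0, 0.25, 0.5, 1, 2, 4, 8 and 24 h. Plasma measured by LC-MS/MS against an internal standard. Parameters from non-compartmental analysis.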

Mus musculus = test: Acute toxicity in nude mouse assessed as body weight loss at 100 to 400 mg/kg administered as single dose measured after 2 weeks; assay type: organism-based; set-up: dose 100-400 mg/kg; conditions: in vivo, 336 h
SNB-19 = test: Growth inhibition of human SNB19 cells after 48 hrs by SRB assay; assay type: functional
OVCAR-8 = test: Growth inhibition of human OVCAR8 cells after 48 hrs by SRB assay; assay type: functional
SK-BR-3 [6] = test: Cell cycle arrest in human SK-BR-3 cells assessed as accumulation at Sub-G1 phase at 5 uM after 12 hrs using propidium iodide staining by FACS analysis; assay type: functional
SK-BR-3 [7] = test: Cell cycle arrest in human SK-BR-3 cells assessed as accumulation at Sub-G1 phase at 0.25 uM after 24 hrs using propidium iodide staining by FACS analysis; assay type: functional
SK-BR-3 [8] = test: Cell cycle arrest in human SK-BR-3 cells assessed as accumulation at G2/M phase at 5 uM after 6 hrs using propidium iodide staining by FACS analysis; assay type: functional; procedure, shortened: as §1
SK-BR-3 [9] = test: Cell cycle arrest in human SK-BR-3 cells assessed as accumulation at Sub-G1 phase at 0.25 uM after 18 hrs using propidium iodide staining by FACS analysis; assay type: functional
SF-268 = test: Growth inhibition of human SF268 cells after 48 hrs by SRB assay; assay type: functional
SK-BR-3 [10] = test: Cell cycle arrest in human SK-BR-3 cells assessed as accumulation at S phase at 0.50 uM after 3 hrs using propidium iodide staining by FACS analysis; assay type: functional
SK-BR-3 [11] = test: Cell cycle arrest in human SK-BR-3 cells assessed as accumulation at Sub-G1 phase at 5 uM after 6 hrs using propidium iodide staining by FACS analysis; assay type: functional
[12] = Mean residence time (0 to t) in Sprague-Dawley rat at 20 mg/kg, ip; assay type: ADME, organism-based; set-up: dose 20 mg/kg, route intraperitoneal; conditions: in vivo
Procedure, shortened: (§2)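 Male Sprague–Dawley rats (300–350 g, n=3), fasted overnight with water allowed. Single 20 mg/kg i.p. dose in PBS with 0.1% Tween80 and 20% DMSO. Blood taken from saphenous and femoral veins into heparinized tubes at 0, 0.25, 0.5, 1, 2, 4, 8 and 24 h. Plasma quantified by LC-MS/MS (MRM, 483.3→404.3) after tert-butyl methyl ether/hexane extraction. Parameters derived non-compartmentally.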

SK-BR-3 [13] = test: Cell cycle arrest in human SK-BR-3 cells assessed as accumulation at S phase at 0.10 uM after 6 hrs using propidium iodide staining by FACS analysis; assay type: functional; procedure, shortened: as §1
SK-BR-3 [14] = test: Cell cycle arrest in human SK-BR-3 cells assessed as accumulation at G1 phase at 5 uM after 12 hrs using propidium iodide staining by FACS analysis; assay type: functional; procedure, shortened: as §1
SK-BR-3 [15] = test: Cell cycle arrest in human SK-BR-3 cells assessed as accumulation at G2/M phase at 0.10 uM after 6 hrs using propidium iodide staining by FACS analysis; assay type: functional; procedure, shortened: as §1
UACC-257 = test: Growth inhibition of human UACC257 cells after 48 hrs by SRB assay; assay type: functional
[16] = Tmax in Sprague-Dawley rat plasma at 20 mg/kg, ip; assay type: ADME, organism-based; set-up: dose 20 mg/kg, route intraperitoneal; procedure, shortened: as §2

Cc1ccc(C)c(COc2cc(NC(=O)c3ccc4c(c3)OCO4)ccc2N(C)S(C)(=O)=O)c1
growth inhibition (GI) (PC-3): Dose-dependent effect | GI50 (PC-3; PC-3, 48 h): 67.7 nM | TGI (PC-3; PC-3, 48 h): > 100000 nM | growth inhibition (GI) (HL-60(TB)): Dose-dependent effect | GI50 (HL-60(TB); HL-60, 48 h): 26.9 nM | TGI (HL-60(TB); HL-60, 48 h): 96.7 nM | CC50 (HL-60(TB); HL-60, 48 h, read-out: LC50 (the source's name)): > 100000 nM | growth inhibition (GI) (NCI-H23): Dose-dependent effect | GI50 (NCI-H23; NCI-H23, 48 h): 162 nM | TGI (NCI-H23; NCI-H23, 48 h): > 100000 nM | CC50 (NCI-H23; NCI-H23, 48 h, read-out: LC50 (the source's name)): > 100000 nM | Activity (SK-BR-3 [1]): 63.15% | growth inhibition (GI) (MDA-MB-468): Dose-dependent effect | GI50 (MDA-MB-468; MDA-MB-468, 48 h): 155 nM | TGI (MDA-MB-468; MDA-MB-468, 48 h): 401 nM | Activity (SK-BR-3 [2]): 10.77% | Activity (SK-BR-3 [3]): 71.43% | growth inhibition (GI) (SF-295): Dose-dependent effect | GI50 (SF-295; SF-295, 48 h): 98.3 nM | TGI (SF-295; SF-295, 48 h): 626 nM | CC50 (SF-295; SF-295, 48 h, read-out: LC50 (the source's name)): > 100000 nM | growth inhibition (GI) (SNB-75): Dose-dependent effect | GI50 (SNB-75; SNB-75, 48 h): 266 nM | CC50 (SNB-75; SNB-75, 48 h, read-out: LC50 (the source's name)): > 100000 nM | Activity (HT-29): Active | Activity (SK-BR-3 [4]): 10.57% | Vd/F [5]: 2.16 L/kg | Activity (Mus musculus): Non-toxic | growth inhibition (GI) (SNB-19): Dose-dependent effect | GI50 (SNB-19; SNB-19, 48 h): 537 nM | TGI (SNB-19; SNB-19, 48 h): > 100000 nM | CC50 (SNB-19; SNB-19, 48 h, read-out: LC50 (the source's name)): > 100000 nM | growth inhibition (GI) (OVCAR-8): Dose-dependent effect | GI50 (OVCAR-8; OVCAR-8, 48 h): 265 nM | TGI (OVCAR-8; OVCAR-8, 48 h): > 100000 nM | CC50 (OVCAR-8; OVCAR-8, 48 h, read-out: LC50 (the source's name)): > 100000 nM | Activity (SK-BR-3 [6]): 9.76% | Activity (SK-BR-3 [7]): 24.95% | Activity (SK-BR-3 [8]): 17.19% | Activity (SK-BR-3 [9]): 8.89% | growth inhibition (GI) (SF-268): Dose-dependent effect | GI50 (SF-268; SF-268, 48 h): 288 nM | TGI (SF-268; SF-268, 48 h): > 100000 nM | CC50 (SF-268; SF-268, 48 h, read-out: LC50 (the source's name)): > 100000 nM | Activity (SK-BR-3 [10]): 17.76% | Activity (SK-BR-3 [11]): 3.42% | MRT last [12]: 6 h | Activity (SK-BR-3 [13]): 15.84% | Activity (SK-BR-3 [14]): 63.71% | Activity (SK-BR-3 [15]): 9.07% | growth inhibition (GI) (UACC-257): Dose-dependent effect | GI50 (UACC-257; UACC-257, 48 h): 144 nM | TGI (UACC-257; UACC-257, 48 h): > 100000 nM | CC50 (UACC-257; UACC-257, 48 h, read-out: LC50 (the source's name)): > 100000 nM | Tmax [16]: 2 h
